Test results: ChEMBL document CHEMBL3865845 (J Med Chem, 2016)
Activity calls are given as the source filed them. The calls are words filed in the database; no cut-off is given here.

Assays:
[1] = system: Human immunodeficiency virus 1; assay: Antiviral activity against wild type HIV1 NL4-3 infected in human MT4 cells by p24 ELISA; type: functional, cell-based; conditions: Human immunodeficiency virus 1, NL4-3, MT4
Outline: (§1)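 Replication-inhibition IC50 values in MT-4 cells, each from three separate experiments.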

[2] = Cytotoxicity against human MT4 cells assessed as reduction in cell viability after 2 days by CytoTox-Glo assay; type: toxicity, cell-based; conditions: mt4, 48 h
[3] = system: Human immunodeficiency virus 1; assay: Resistance index, ratio of IC50 for bevirimat-resistant HIV1 NL4-3 harboring GagV370A mutant infected in human MT4 cells to IC50 for wild type HIV1 NL4-3 infected in human MT4 cells; type: functional
[4] = system: Human immunodeficiency virus 1; assay: Antiviral activity against bevirimat-resistant HIV1 NL4-3 harboring GagV370A mutant infected in human MT4 cells by p24 ELISA; type: functional, cell-based; conditions: Human immunodeficiency virus 1, NL4-3, MT4; outline: as §1
[5] = system: Human immunodeficiency virus 1; assay: Potency index, ratio of IC50 for Bevirimat to IC50 for test compound for antiviral activity against bevirimat-resistant HIV1 NL4-3 harboring GagV370A mutant infected in human MT4 cells by p24 ELISA; type: functional
[6] = system: COS; assay: Inhibition of wild type HIV1 NL4-3 Env-mediated cell-cell fusion between viral envelope expressing virus-infected African green monkey COS cells to human TZM-bl cells incubated overnight by luciferase reporter gene assay; type: cell-based; conditions: Human immunodeficiency virus 1
[7] = Elimination half life in healthy humans; type: ADME; conditions: human, in vivo; read-out: beta t1/2
[8] = system: Human immunodeficiency virus 1; assay: Antiinfective activity against wild type HIV1 NL4-3 assessed as inhibition of viral infection by measuring viral infection level in human TZM-bl cells at 2 uM after 48 hrs by luciferase reporter gene assay (reference value: 100%); type: functional; parameters: scale not given: the % may be the effect or the level left
Outline: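 NL4-3 infection of TZM-bl cells with each compound at 2 µM, read by luminescence. Infection without compound served as control. % control infection = 100 × RLU(compound)/RLU(control).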

[9] = system: Human immunodeficiency virus 1; assay: Potency index, ratio of IC50 for Bevirimat to IC50 for test compound for antiviral activity against wild type HIV1 NL4-3 infected in human MT4 cells by p24 ELISA; type: functional
[10] = Half life in human liver microsomes at 1 uM in presence of NADPH by LC/MS/MS analysis; type: ADME
[11] = Selectivity index, ratio of CC50 for human MT4 cells to IC50 for wild type HIV1 NL4-3 infected in human MT4 cells; type: functional
Outline: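 Index is CC50 (cytotoxicity in MT-4 cells) divided by IC50 (inhibition of HIV-1/NL4-3 replication in MT-4 lymphocytes). Values are from three separate experiments. A ratio below 5 was scored as no selective anti-HIV activity.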

[12] = Inhibition of HIV1 integrase activity assessed as suppression of viral replication in human MT2 cells; type: cell-based; conditions: Human immunodeficiency virus 1, MT2
[13] = Inhibition of HIV1 integrase activity assessed as suppression of viral replication in human H9 cells; type: cell-based; conditions: Human immunodeficiency virus 1, H9

Question: For `C=C(C)[C@@H]1CC[C@]2(C(=O)N3CCN(C(=O)/C=C/c4ccc(OCOC)c(OCOC)c4)CC3)CC[C@]3(C)[C@H](CC[C@@H]4[C@@]5(C)CC[C@H](O)C(C)(C)[C@@H]5CC[C@]43C)[C@@H]12`, which IC50 [1] is on record?
Answer: The IC50 was > 1 µM.

Question: For `C=C(C)[C@@H]1CC[C@]2(C(=O)N3CCN(C(=O)/C=C/c4ccc(OCOC)c(OCOC)c4)CC3)CC[C@]3(C)[C@H](CC[C@@H]4[C@@]5(C)CC[C@H](OC(=O)CC(C)(C)C(=O)O)C(C)(C)[C@@H]5CC[C@]43C)[C@@H]12`, which IC50 [1] is on record?
Answer: The IC50 was 0.05 µM.

Question: And the CC50 [2]?
Answer: The CC50 was > 4.5 µM.

Question: For `O=C(/C=C/c1ccc2c(c1)OCO2)N1CCNCC1`, which IC50 [1] is on record?
Answer: The IC50 was > 90 µM.

Question: And the CC50 [2]?
Answer: The CC50 was > 90 µM.

Question: Which results are given for `C=C(C)[C@@H]1CC[C@]2(C(=O)N3CCN(C(=O)/C=C/c4ccc(OC)c(OC)c4)CC3)CC[C@]3(C)[C@H](CC[C@@H]4[C@@]5(C)CC[C@H](OC(=O)CC(C)(C)C(=O)O)C(C)(C)[C@@H]5CC[C@]43C)[C@@H]12`?
Answer: IC50 [1]: 0.029 µM; Ratio IC50 [3]: 102.41; IC50 [4]: 2.97 µM; CC50 [2]: > 4.5 µM; Ratio IC50 [5]: 1.39 - 51.4

Question: For `C=C(C)[C@@H]1CC[C@]2(C(=O)NCCCCCCCNC(C)=O)CC[C@]3(C)[C@H](CC[C@@H]4[C@@]5(C)CC[C@H](O)C(C)(C)[C@@H]5CC[C@]43C)[C@@H]12`, which inhibition [6] is on record?
Answer: Its inhibition is “Active”.

Question: What does the source list for `O=C(O)/C=C/c1ccc2c(c1)OCO2`?
Answer: IC50 [1]: > 90 µM; CC50 [2]: > 90 µM

Question: With `C=C(C)[C@@H]1CC[C@]2(C(=O)N3CCN(C(=O)/C=C/c4ccc5c(c4)OCO5)CC3)CC[C@]3(C)[C@H](CC[C@@H]4[C@@]5(C)CC[C@H](OC(=O)CC(C)(C)C(=O)O)C(C)(C)[C@@H]5CC[C@]43C)[C@@H]12` as the molecule, how does the IC50 [1] read?
Answer: The IC50 was 0.019 µM.

Question: And the “Ratio IC50” value [3]?
Answer: Its value is 7.89 - 7.9.

Question: What about the half-life [7] of the same molecule?
Answer: The half-life was 56.3 to 69.5 h.

Question: What about the IC50 [4] of the same molecule?
Answer: The IC50 was 0.15 µM.

Question: What about the CC50 [2] of the same molecule?
Answer: The CC50 was > 4.5 µM.

Question: What about the Activity [8] of the same molecule?
Answer: Its Activity is 99%.

Question: And the “Ratio IC50” value [5]?
Answer: Its value is 51.

Question: And the “Ratio IC50” value [9]?
Answer: The value was 3.

Question: What about the t1/2 [10] of the same molecule?
Answer: Its t1/2 is 2.13 h.

Question: For `C=C(C)[C@@H]1CC[C@]2(C(=O)N3CCN(CCCCC(=O)N4CCN(C(=O)/C=C/c5ccc6c(c5)OCO6)CC4)CC3)CC[C@]3(C)[C@H](CC[C@@H]4[C@@]5(C)CC[C@H](OC(=O)CC(C)(C)C(=O)O)C(C)(C)[C@@H]5CC[C@]43C)[C@@H]12`, which IC50 [1] is on record?
Answer: The IC50 was 0.012 µM.

Question: What about the “Ratio IC50” value [3] of the same molecule?
Answer: The value was 460.83.

Question: What about the IC50 [4] of the same molecule?
Answer: Its IC50 is 5.53 µM.

Question: And the CC50 [2]?
Answer: The CC50 was > 4.5 µM.

Question: And the “Ratio IC50” value [5]?
Answer: The value was 1.39 - 51.4.

Question: For `O=C(O)/C=C/c1ccc(O)c(O)c1` [CAFFEIC ACID], which IC50 [1] is on record?
Answer: The IC50 was > 1 µM.

Question: What about the “Ratio CC50/IC50” value [11] of the same molecule?
Answer: Its value is <5.

Question: Which IC50 [12] does the source give for `O=C(/C=C/c1ccc(O)c(O)c1)O[C@H](C(=O)O)[C@H](OC(=O)/C=C/c1ccc(O)c(O)c1)C(=O)O` [CHICORIC ACID] here?
Answer: The IC50 was 4.2 µM.

Question: For `C=C(C)[C@@H]1CC[C@]2(C(=O)O)CC[C@]3(C)[C@H](CC[C@@H]4[C@@]5(C)CC[C@H](OC(=O)CC(C)(C)C(=O)O)C(C)(C)[C@@H]5CC[C@]43C)[C@@H]12` [BEVIRIMAT], which IC50 [1] is on record?
Answer: Its IC50 is 0.065 µM.

Question: And the IC50 [4]?
Answer: The IC50 was 7.71 µM.

Question: What about the CC50 [2] of the same molecule?
Answer: Its CC50 is > 4.5 µM.

Question: What about the Activity [8] of the same molecule?
Answer: The Activity was 98%.

Question: What about the t1/2 [10] of the same molecule?
Answer: Its t1/2 is 0.9 h.

Question: For `C=C(C)[C@@H]1CC[C@]2(C(=O)N3CCN(C(=O)/C=C/c4ccc(O)c(O)c4)CC3)CC[C@]3(C)[C@H](CC[C@@H]4[C@@]5(C)CC[C@H](OC(=O)CC(C)(C)C(=O)O)C(C)(C)[C@@H]5CC[C@]43C)[C@@H]12`, which IC50 [1] is on record?
Answer: The IC50 was 0.028 µM.

Question: And the “Ratio IC50” value [3]?
Answer: Its value is 78.93.

Question: What about the IC50 [4] of the same molecule?
Answer: The IC50 was 2.21 µM.

Question: What about the CC50 [2] of the same molecule?
Answer: The CC50 was > 4.5 µM.

Question: Which IC50 [1] does the source give for `C=C(C)[C@@H]1CC[C@]2(C(=O)N3CCN(CCCCC(=O)N4CCN(C(=O)/C=C/c5ccc6c(c5)OCO6)CC4)CC3)CC[C@]3(C)[C@H](CC[C@@H]4[C@@]5(C)CC[C@H](O)C(C)(C)[C@@H]5CC[C@]43C)[C@@H]12` here?
Answer: Its IC50 is > 1 µM.

Question: Which IC50 [1] does the source give for `C=C(C)[C@@H]1CC[C@]2(C(=O)N3CCNCC3)CC[C@]3(C)[C@H](CC[C@@H]4[C@@]5(C)CC[C@H](OC(=O)CC(C)(C)C(=O)O)C(C)(C)[C@@H]5CC[C@]43C)[C@@H]12` here?
Answer: Its IC50 is 0.49 µM.

Question: What about the CC50 [2] of the same molecule?
Answer: The CC50 was > 1.5 µM.

Question: For `C=C(C)[C@@H]1CC[C@]2(C(=O)N3CCN(C(=O)/C=C/c4ccc5c(c4)OCO5)CC3)CC[C@]3(C)[C@H](CC[C@@H]4[C@@]5(C)CC[C@H](O)C(C)(C)[C@@H]5CC[C@]43C)[C@@H]12`, which IC50 [1] is on record?
Answer: Its IC50 is > 1 µM.

Question: For `O=C(/C=C/c1ccc(O)c2c1[C@H](C(=O)O)[C@@H](c1ccc(O)c(O)c1)O2)O[C@H](Cc1ccc(O)c(O)c1)C(=O)O` [LITHOSPERMIC ACID], which IC50 [13] is on record?
Answer: The IC50 was 2 µM.

Question: For `C=C(C)[C@@H]1CC[C@]2(C(=O)N3CCN(C(=O)/C=C/c4ccc(OC)c(OC)c4)CC3)CC[C@]3(C)[C@H](CC[C@@H]4[C@@]5(C)CC[C@H](O)C(C)(C)[C@@H]5CC[C@]43C)[C@@H]12`, which IC50 [1] is on record?
Answer: Its IC50 is > 1 µM.

Question: Which IC50 [12] does the source give for `O=C(/C=C/c1ccc(O)c(O)c1)O[C@@H]1C[C@](O)(C(=O)O)C[C@@H](OC(=O)/C=C/c2ccc(O)c(O)c2)[C@H]1O` here?
Answer: Its IC50 is 1.9 µM.
